# Bioassay records as filed in PubChem BioAssay.
# Compounds with a hit are over-represented: about 1.8% of the library has one in this group of screens.
# LEDGF integ inh – blocks HIV-1 LEDGF/p75-dependent DNA integration. TR-FRET IN-LEDGF/p75 DNA integration, Eu/Cy5. inhibition, % at 3.7 µM. hit rate 0.64% among 370,000;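 active means inhibition above the screen-wide mean plus 3 SD, cut at about 13% in these data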;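 further: signal is the Cy5 over europium emission ratio at 671 and 618 nm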
# NSD2 HMT inh – blocks human histone methyltransferase NSD2. O96028. NSD2 peptide methylation, AlphaScreen, 120 min. inhibition, % at 12.5 µM. hit rate 0.54% among 310,000. AID 743445; in the data active means inhibition above about 50%
# MBD2 inh – inhibitors of human MBD2 binding to methylated oligonucleotide; Q9UBB5; TR-FRET; inhibition, % at 4.4 µM; hit rate 0.31% among 370,000; in the data active means inhibition above about 13%
# Casp6 inh – caspase-6 (human) enzyme inhibition; purified caspase-6, Z-VEID-R110 cleavage fluorescence; inhibition, % at 12.5 µM; hit rate 0.53% among 350,000;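 active means mean inhibition across replicates at least about 35%, with every replicate also reaching that limit, limit read from the data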
# UHRF1 MBD2 ctr – UHRF1 methyl-DNA binding inhibition; inhibition, % at 4.4 µM; UHRF1 binding to methylated oligo, TR-FRET; Q96T88; hit rate 0.75% among 370,000; AID 687016; in the data active means inhibition above about 21%;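 further: UHRF1 SRA domain binding a hemimethylated CpG hairpin DNA probe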
# Target sequence (Q96T88 whole entry, looked up, the tested form may be a part): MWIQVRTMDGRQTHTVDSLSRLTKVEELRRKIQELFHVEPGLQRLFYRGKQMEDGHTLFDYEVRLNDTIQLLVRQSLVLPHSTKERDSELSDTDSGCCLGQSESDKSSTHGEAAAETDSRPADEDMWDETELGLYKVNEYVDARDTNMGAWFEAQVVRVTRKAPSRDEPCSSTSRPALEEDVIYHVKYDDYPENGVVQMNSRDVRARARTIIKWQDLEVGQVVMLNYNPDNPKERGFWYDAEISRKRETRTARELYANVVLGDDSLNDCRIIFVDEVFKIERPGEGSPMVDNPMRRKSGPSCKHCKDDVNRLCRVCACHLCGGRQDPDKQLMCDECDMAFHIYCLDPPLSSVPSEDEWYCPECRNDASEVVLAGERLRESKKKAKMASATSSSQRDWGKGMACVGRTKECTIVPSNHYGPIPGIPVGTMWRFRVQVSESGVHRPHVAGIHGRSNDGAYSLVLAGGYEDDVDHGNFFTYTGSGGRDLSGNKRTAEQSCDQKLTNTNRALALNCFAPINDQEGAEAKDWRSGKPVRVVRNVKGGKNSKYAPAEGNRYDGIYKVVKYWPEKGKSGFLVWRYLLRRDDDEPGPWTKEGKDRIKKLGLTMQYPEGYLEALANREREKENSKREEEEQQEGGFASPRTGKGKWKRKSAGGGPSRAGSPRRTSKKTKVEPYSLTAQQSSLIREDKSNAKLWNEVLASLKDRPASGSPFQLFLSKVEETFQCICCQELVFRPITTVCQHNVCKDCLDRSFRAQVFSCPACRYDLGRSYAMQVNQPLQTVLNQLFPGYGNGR
# TDP2 inh – TDP2 (human) inhibition, absorbance primary screen; O95551; recombinant TDP2, T5PNP hydrolysis, p-nitrophenol absorbance 415 nm; inhibition, % at 12.8 µM; hit rate 0.34% among 370,000; AID 720702;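 active means inhibition above the mean of all tested compounds plus 3 SD, set per campaign, cut at about 25% in these data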
#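 Read-out basis: percent inhibition. System: recombinant human TDP2. Buffer or medium: Mg2+-containing Tris-HCl buffer, pH 7.5. Repeats: single replicate. Timing: reaction 2 h, 37 °C. Benchmarks: high control without enzyme, low control DMSO plus TDP2. Probe or stimulus: 5 mM T5PNP. Doses: 12.8 µM only. Measured by: epi absorbance of p-nitrophenol freed from T5PNP by hydrolysis.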
# IN multimer act – HIV-1 integrase multimerization activation, counter-screen; shares compounds with LEDGF integ inh; TR-FRET HIV-1 integrase multimerization, biochemical; activation, % at 7.7 µM; hit rate 17% among 2,000; AID 1053131; in the data active means activation above about 8.9%
# TR-FRET interf – counter-screen for LEDGF/p75 integration inhibitors: TR-FRET optical interference; shares compounds with LEDGF integ inh; TR-FRET optical interference counterscreen, HIV-1 IN multimerization; inhibition, % at 7.7 µM; 2,000 tested, under 10 active;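 active means inhibition above the mean over all tested compounds plus 3 SD, which no compound reached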
# IN-LEDGF confirm – LEDGF/p75-dependent HIV-1 integration inhibition, confirmation; inhibition, % at 3.7 µM; hit rate 36% among 2,000; TR-FRET LEDGF/p75-dependent HIV-1 integration, biochemical; shares compounds with LEDGF integ inh; in the data active means inhibition above about 14%
# A number is an active result; - = inactive; . = no result shown.
SMILES,LEDGF integ inh,NSD2 HMT inh,MBD2 inh,Casp6 inh,UHRF1 MBD2 ctr,TDP2 inh,IN multimer act,TR-FRET interf,IN-LEDGF confirm
O=C(Nc1cccc2cccnc12)c1cccnc1,-,-,-,-,-,-,.,.,.
CC(C)[C@H](NS(=O)(=O)c1ccc2c(c1)OCCO2)C(=O)OCC(=O)Nc1cccc(Cl)c1Cl,18.1,-,-,.,-,-,-,-,-
Cc1ccc(-c2ccc(C3[C@@H]4CN(S(=O)(=O)c5ccc(C)cc5)C[C@H]3N4)cc2)cc1 (stereo partly drawn),.,.,.,-,.,.,.,.,.
CC(=O)c1ccc(N2CCN(S(=O)(=O)c3ccc4c(c3)NC(=O)CC(=O)N4)CC2)cc1,-,-,-,-,-,-,.,.,.
CN1C(C(=O)NCc2cccc(C(F)(F)F)c2)CC2Cn3c(nc4ccccc43)C21 (stereo not drawn),15,.,-,-,-,-,-,-,-
COc1cc(-c2ccc3c(=O)c4ccccc4sc3c2)cc(OC)c1OC,16.1,.,-,-,-,-,9.3,-,-
O=C(CSc1nnc(Cc2cccs2)n1C1CCCCC1)N1CCCc2ccccc21,13.5,-,-,.,-,-,-,-,-
COc1cc2c(cc1OC)[C@H](Cc1ccc(O)cc1)NCC2,-,.,-,-,-,-,.,.,.
C[C@@H]1CN([C@H](C)CO)S(=O)(=O)c2ccc(-c3cccnc3)cc2O[C@H]1CN(C)CC1CCOCC1,.,.,.,-,.,.,.,.,.
Cc1ccc(NC(=O)C(=O)NCC2CCCO2)cc1C (stereo not drawn),77.7,-,-,-,-,-,-,-,-
CCCC(=O)Nc1nnc(S(=O)(=O)N(C)Cc2ccco2)s1,.,-,.,.,.,.,.,.,.
CCOc1ccc(Nc2ccc(N)c(S(=O)(=O)O)c2)cc1,38,.,-,92,-,-,14,-,19
CCOc1ccc(/C=c2\sc3nc(-c4ccco4)nn3c2=O)cc1OCC,15.9,-,-,.,39.0,-,-,-,-
Cc1cc(C(=O)N/N=C/c2ccc(Br)o2)n[nH]1,-,-,-,-,-,-,.,.,.
O=CNc1cc(-c2ccoc2)cn2c(-c3ccc(F)cc3)cnc12,14.4,-,-,-,-,-,-,-,-
Cc1ccc(S(=O)(=O)N(C)C[C@H]2Oc3ccc(NS(C)(=O)=O)cc3C(=O)N([C@H](C)CO)C[C@H]2C)cc1,.,.,.,-,.,.,.,.,.
COc1ccc2c(c1)C(c1ccc(C)o1)=NNC(c1cccnc1)=N2,19,.,-,-,-,-,-,-,-
COC1CCN(Cc2c(C(=O)N3C[C@@H](C)O[C@@H](C)C3)nc3ccc(Cl)cn23)CC1,-,-,-,-,-,-,.,.,.
Cc1coc2c1c(C)cc1oc(=O)c(Cc3ccccc3)c(C)c12,15,-,-,.,-,-,-,-,-
O=C1C2C3C=CC(C3)C2C(=O)N1Cc1ccccc1 (stereo not drawn),-,-,-,.,-,-,.,.,.
COc1ccccc1NC(=S)NCc1cccnc1,-,.,-,-,-,-,.,.,.
Cn1cnc(S(=O)(=O)N2CC[C@@H]3[C@H]2c2cc(C#Cc4ccccc4)ccc2N[C@@H]3CO)c1,.,.,.,-,.,.,.,.,.
COC1=C[C@H](C(=O)NCc2ccc(Br)cc2)[C@H](C)[C@@H](c2ccccc2)CC1=O,22,.,-,.,-,-,-,-,-
COc1ccc(CCNC(=O)CSc2nc(O)cc(=O)[nH]2)cc1OC,-,-,-,-,-,-,.,.,.
CN(C)C(=O)[C@@]1(Cc2ccccc2)COC(c2ccc(OCCCO)cc2)=N1,.,.,.,-,.,.,.,.,.
SMILES,LEDGF integ inh,NSD2 HMT inh,MBD2 inh,Casp6 inh,UHRF1 MBD2 ctr,TDP2 inh,IN multimer act,TR-FRET interf,IN-LEDGF confirm
COC(=O)CSc1nnnn1-c1cccc2ccccc12,22.7,-,-,-,-,-,-,-,-
COC(=O)[C@]12CCCCC=C1N(Cc1ccco1)C(=O)[C@H](CC(=O)NCC13CC4CC(CC(C4)C1)C3)C2,28,.,-,-,-,-,-,-,-
Cc1ccc(Cc2c(-c3ccc(Br)cc3)nc3ccc(Cl)cn23)cc1,14.2,.,-,-,-,-,-,-,-
CCOC(=O)C1CCCN(Cc2c(C(=O)N3CCOCC3)nc3ccccn23)C1 (stereo not drawn),-,-,-,-,-,-,.,.,.
C[C@H](CO)N1C[C@H](C)[C@H](CN(C)Cc2ccncc2)Oc2c(NS(=O)(=O)c3cccs3)cccc2C1=O,.,.,.,-,.,.,.,.,.
COC(=O)[C@H]1C[C@H]2[C@@H]3CC[C@H]4C[C@@H](OC)CC[C@]4(C)[C@H]3CC[C@]2(C)[C@@]2(CCCO2)O1,49,.,-,-,-,-,-,-,-
CCN1C[C@@H]2[C@@H]3C(=O)N(C)C(=O)[C@@H]3[C@](CC)(C(=O)OC)N2C1=NCc1ccccc1,64.9,.,-,-,21.1,-,-,-,-
